Data as given in ChEMBL document CHEMBL1135409, “Structure-activity relationships of a novel class of endothelin-A receptor antagonists and discovery of potent and selective receptor antagonist, 2-(benzo[1,3]dioxol-5-yl)-6-isopropyloxy-4-(4-methoxyphenyl)-2H-chromene-3-carboxylic acid (S-1255). 1. Study on structure-activity relationships and …” (J Med Chem, 2002).
pIC50: −log10 of the molar value.

Columns and labels:
[1] = Ratio of inhibitory concentrations at ET-B receptor relative to that of ET-A receptor
[2] = target: T1, Endothelin receptor type B (Sus scrofa, UniProt P35463); experiment: Binding affinity to endothelin B receptor measured by inhibition of [125I]ET-3 binding recombinant pig ET-B receptor expressed in COS-7 cells; format: cell-based
T1 sequence (P35463 whole entry): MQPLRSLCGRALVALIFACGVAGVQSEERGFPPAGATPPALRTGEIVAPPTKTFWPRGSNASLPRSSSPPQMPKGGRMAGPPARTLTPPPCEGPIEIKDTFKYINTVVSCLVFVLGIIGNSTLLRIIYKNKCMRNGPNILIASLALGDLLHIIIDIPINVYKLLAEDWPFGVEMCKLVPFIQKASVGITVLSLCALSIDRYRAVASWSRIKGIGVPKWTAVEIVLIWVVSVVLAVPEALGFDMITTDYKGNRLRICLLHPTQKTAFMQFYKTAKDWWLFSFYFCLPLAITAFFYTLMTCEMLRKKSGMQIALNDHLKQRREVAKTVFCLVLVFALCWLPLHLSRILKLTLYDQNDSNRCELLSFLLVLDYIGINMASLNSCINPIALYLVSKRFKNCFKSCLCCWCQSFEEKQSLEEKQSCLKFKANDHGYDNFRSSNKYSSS
Method in brief: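 COS cells transfected with porcine ETB cDNA, in Hank's solution with 20 mM HEPES and protease inhibitors. Stopped by filtration on GF/C filters presoaked in 1% polyethylenimine, washed with 50 mM Tris-HCl pH 7.4, then counted. Nonspecific binding taken with 0.1 μM ET-3.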

[3] = target: T2, Endothelin-1 receptor (Rattus norvegicus, UniProt P26684); experiment: Binding affinity for endothelin A receptor by inhibition of [125I]ET1 binding in rat aorta smooth muscle cells; format: tissue-based
T2 sequence (P26684 whole entry): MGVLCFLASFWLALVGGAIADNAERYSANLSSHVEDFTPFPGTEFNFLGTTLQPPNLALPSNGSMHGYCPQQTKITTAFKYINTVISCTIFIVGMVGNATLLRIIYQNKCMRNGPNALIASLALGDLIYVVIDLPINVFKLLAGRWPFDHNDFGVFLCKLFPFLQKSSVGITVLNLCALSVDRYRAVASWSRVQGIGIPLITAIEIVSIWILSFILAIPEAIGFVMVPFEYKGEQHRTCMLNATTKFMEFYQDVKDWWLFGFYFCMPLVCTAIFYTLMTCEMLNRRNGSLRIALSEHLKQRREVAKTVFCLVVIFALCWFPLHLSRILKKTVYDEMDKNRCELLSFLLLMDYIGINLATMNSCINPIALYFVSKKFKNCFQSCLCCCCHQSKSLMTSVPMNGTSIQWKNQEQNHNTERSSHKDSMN

[4] = target: T3, Endothelin-1 receptor (Homo sapiens, UniProt P25101); experiment: Binding affinity at human Endothelin A receptor
T3 sequence (P25101 whole entry): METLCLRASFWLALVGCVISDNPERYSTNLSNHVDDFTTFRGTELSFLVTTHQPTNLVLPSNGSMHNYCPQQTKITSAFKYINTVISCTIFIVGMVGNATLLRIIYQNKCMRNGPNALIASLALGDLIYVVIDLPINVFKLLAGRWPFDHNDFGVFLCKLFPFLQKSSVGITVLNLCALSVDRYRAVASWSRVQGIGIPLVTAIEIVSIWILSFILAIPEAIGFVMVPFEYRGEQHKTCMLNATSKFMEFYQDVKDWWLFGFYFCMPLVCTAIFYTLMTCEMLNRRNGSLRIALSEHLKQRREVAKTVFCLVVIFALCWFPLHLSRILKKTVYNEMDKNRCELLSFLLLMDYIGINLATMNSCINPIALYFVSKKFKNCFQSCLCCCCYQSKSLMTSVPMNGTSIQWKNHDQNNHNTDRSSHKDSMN
Method in brief: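 Membranes from CHO cells expressing human ETA receptor were incubated with [125I]ET-1 and the test compound at various concentrations for 60 min at 37 °C. Buffer was Hank's solution with 20 mM HEPES and protease inhibitors. Bound ligand was collected on PEI-presoaked glass-fibre filters and washed with 50 mM Tris-HCl pH 7.4, then counted.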

[5] = target: T4, Endothelin receptor type B (Homo sapiens, UniProt P24530); experiment: Binding affinity at human Endothelin B receptor
T4 sequence (P24530 whole entry): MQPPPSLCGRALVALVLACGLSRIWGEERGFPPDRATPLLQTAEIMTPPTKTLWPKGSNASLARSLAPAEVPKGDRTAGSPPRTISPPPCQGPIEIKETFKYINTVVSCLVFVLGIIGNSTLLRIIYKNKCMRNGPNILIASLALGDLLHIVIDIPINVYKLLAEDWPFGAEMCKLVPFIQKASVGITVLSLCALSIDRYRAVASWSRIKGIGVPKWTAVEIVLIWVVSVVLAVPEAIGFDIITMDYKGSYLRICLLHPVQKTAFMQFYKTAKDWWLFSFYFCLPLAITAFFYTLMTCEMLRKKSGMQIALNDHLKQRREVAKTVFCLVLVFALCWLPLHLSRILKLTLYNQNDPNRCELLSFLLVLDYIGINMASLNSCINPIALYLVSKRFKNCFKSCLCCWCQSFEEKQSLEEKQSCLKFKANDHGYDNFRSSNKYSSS
Method in brief: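 Membranes from CHO cells expressing human ETB receptor were incubated with [125I]ET-3 (25 pM as added) and the test compound at various concentrations for 60 min at 37 °C. Buffer was HEPES (20 mM)-buffered Hank's solution with protease inhibitors. Samples were filtered on PEI-presoaked glass-fibre filters, washed with 50 mM Tris-HCl pH 7.4 and counted. Nonspecific binding was taken with 0.1 µM ET-3.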

| Ratio [1] | pIC50 [2] | pIC50 [3] | pIC50 [4] | pIC50 [5] | SMILES |
| --- | --- | --- | --- | --- | --- |
| 110 | 6.40 | 8.42 |  |  | CCOc1ccc2c(c1)C(c1ccc(OC)cc1)=C(C(=O)O)C(c1ccc3c(c1)OCO3)O2 (stereo unspecified) |
| 1.5 | 5.74 | 5.92 |  |  | CCCOc1cccc2c1C(c1ccc(OC)cc1)=C(C(=O)O)C(c1ccc3c(c1)OCO3)O2 (stereo unspecified) |
|  | 6.92 | 9.72 | 9.35 | 6.70 | COc1ccc(C2=C(C(=O)O)[C@@H](c3ccc4c(c3)OCO4)Oc3ccc(OC(C)C)cc32)cc1 |
| 1.7 | 6.72 | 6.96 |  |  | COc1ccc(C2=C(C(=O)O)C(c3ccc4c(c3)OCO4)Oc3ccc(C(C)C)cc32)cc1 (stereo unspecified) |
| 74 | 5.31 | 7.18 |  |  | CCCCOC1=C(C(=O)O)C(c2ccc3c(c2)OCO3)Oc2ccccc21 (stereo unspecified) |
| 16 | 5.85 | 7.07 |  |  | COc1ccc(C2=C(C(=O)O)C(c3ccc4c(c3)OCO4)Oc3ccccc32)cc1 (stereo unspecified) |
| 61 | 6.77 | 8.55 |  |  | COc1ccc(C2=C(C(=O)O)C(c3ccc4c(c3)OCO4)Oc3ccc(OC(C)CO)cc32)cc1 (stereo unspecified) |
| 950 | 6.40 | 9.38 |  |  | CCCCC1=C(C(=O)O)[C@@H](c2ccc3c(c2)OCO3)Oc2ccc(OC(C)C)cc21 |
| 9.2 | 5.64 | 6.60 |  |  | CCCCOC1=C(C(=O)O)C(c2ccc3c(c2)OCO3)Oc2ccc(OC)cc21 (stereo unspecified) |
| 220 | 4.28 | 6.62 |  |  | CC(C)Oc1ccc2c(c1)C=C(C(=O)O)[C@@H](c1ccc3c(c1)OCO3)O2 |
